From ChEMBL document CHEMBL4513216, “Probing the Open Global Health Chemical Diversity Library for Multistage-Active Starting Points for Next-Generation Antimalarials” (ACS Infect Dis, 2020)

Test: Toxicity liver stage against HepG2, at 10uM
Type: cell-based
Design: test concentration 10 uM, cell line HepG2-A16-CD81EGFP
Conditions: human, HepG2-A16-CD81EGFP cells; read-out: INHIBITION
Outline: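 Uninfected HepG2-A16-CD81EGFP cells, 3 × 10^3 per well, 1536-well, plated on prespotted compound at 10 μM final, parasite-free screening media added to match infected plates; puromycin 10 μM positive, DMSO 0.5% negative; run in parallel with 48 h PbLuc assay at 37 °C, 5% CO2; viability by CellTiter-Glo luminescence, normalized to controls.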

CC(C)c1ccc(OCCNC(=O)N2CCS(=O)(=O)CC2)cc1
cytotoxicity at 10 µM: -5.54%

CN(C)c1ncc(CN2CCC(c3nnsc3S(C)(=O)=O)CC2)cn1
cytotoxicity at 10 µM: 4.12%

COCCCNS(=O)(=O)c1cccc(CSC)c1
cytotoxicity at 10 µM: 11.9%

O=C(C1CCN(c2nc3nc[nH]c(=O)c3s2)CC1)N1CCCCC1
cytotoxicity at 10 µM: -5.55%

Cc1ccccc1OCCCNC(=O)C1(C)CC(=O)N2C=CC=CC2=N1 (centres undefined)
cytotoxicity at 10 µM: -4.96%

Cc1nn(C)cc1S(=O)(=O)N(C)[C@@H]1CCC[C@@H](n2ccnc2)[C@@H]1O
cytotoxicity at 10 µM: -2.78%

O=C(O)c1coc(COc2cccc(F)c2)n1
cytotoxicity at 10 µM: 0.523%

CCCn1nc2c(cc1=O)CN(Cc1cc(C)no1)CC2
cytotoxicity at 10 µM: -11.6%

COc1ccc(NC(=O)CCC2CCCN(S(=O)(=O)C3CC3)C2)c(C)c1 (centres undefined)
cytotoxicity at 10 µM: -3.41%

COCCNC(=O)[C@H]1CC[C@@H]2[C@@H](CCN2S(C)(=O)=O)O1
cytotoxicity at 10 µM: -8.87%

Cc1ccc2c(n1)N(CCN(C)C)CCN(C(=O)c1ccc[nH]1)C2
cytotoxicity at 10 µM: 6.59%

CN(Cc1cn2c(n1)CN(C(=O)CC1CC1)CC2)Cc1ccco1
cytotoxicity at 10 µM: -2.21%

Cc1ccc(NC2CCN(C(=O)CC3CCCO3)CC2)nn1 (centres undefined)
cytotoxicity at 10 µM: -10.5%

C[C@@H]1C[C@H]2CN(C(=O)C3=CCCCC3)C[C@H]2O1
cytotoxicity at 10 µM: 7.18%

COCCn1ccc(NCc2sccc2C)n1
cytotoxicity at 10 µM: 5.6%

Cc1nc(-c2ccccc2)ccc1C(=O)N1CCN(CCO)CC1
cytotoxicity at 10 µM: -53.9%

Fc1cccc(N2CCCC3(CN(Cc4ccco4)CCO3)C2)c1 (centres undefined)
cytotoxicity at 10 µM: -63.5%

CNC(=O)[C@@H]1C[C@H]2CN(Cc3c(C)noc3C)C[C@H]2N1C(C)C
cytotoxicity at 10 µM: -107%

Cc1noc(-c2ccc(N3CCN(Cc4ncccc4C)CC3)nc2)n1
cytotoxicity at 10 µM: -3.35%

Cc1cc(C2CCCN(C(=O)COc3ccc(F)cc3)C2)n[nH]1 (centres undefined)
cytotoxicity at 10 µM: 3.59%

Cc1cn[nH]c1C1COCCN1C(=O)c1ccc2[nH]nnc2c1 (centres undefined)
cytotoxicity at 10 µM: 2.73%

O=C1Nc2ccccc2CC12CCCN2Cc1ccccn1 (centres undefined)
cytotoxicity at 10 µM: -17.1%

CCOc1cccc2c1OCC(C(=O)NS(=O)(=O)c1cncc(Br)c1)=C2
cytotoxicity at 10 µM: -0.713%

Cc1ccc(NC2CCN(C(=O)c3ccc(Cl)cc3F)CC2)nn1
cytotoxicity at 10 µM: -17.7%

COc1cc(CNC(=O)C(C)SC)cc(Br)c1OC (centres undefined)
cytotoxicity at 10 µM: 0.247%

Cc1cccc(CNC(=O)Nc2ccn(CCCC(=O)N(C)C)n2)c1
cytotoxicity at 10 µM: 2%

CNc1cc(C2CN(Cc3coc(C)n3)CCO2)nc(C)n1 (centres undefined)
cytotoxicity at 10 µM: -11.1%

O=C(CCN1CCc2ccccc21)N1CC(C(=O)N2CCOCC2)C1
cytotoxicity at 10 µM: -26.7%

CCOc1ccc(NC(=O)NC2CCc3[nH]ncc3C2)cn1 (centres undefined)
cytotoxicity at 10 µM: 3.95%

COCCN1CCC(NCc2c(C)nn(C)c2N(C)C)CC1
cytotoxicity at 10 µM: -2.11%

Cc1cc(C)nc(NCCC(=O)NCCn2ccc3ccccc32)n1
cytotoxicity at 10 µM: -34.2%

CC(C)CN1CCCn2nc(CNC(=O)NC(C)(C)C)cc2C1
cytotoxicity at 10 µM: -4.54%

Cc1n[nH]c(C)c1CCC(=O)N1CCc2c(nc[nH]c2=O)C1
cytotoxicity at 10 µM: -5%

c1cc(CN2CCC(Cc3noc(C4CC4)n3)CC2)c2c(c1)OCO2
cytotoxicity at 10 µM: 7.69%

COc1ccccc1C(=O)N1CCOCC1c1c(C)n[nH]c1C (centres undefined)
cytotoxicity at 10 µM: -8.72%

COC1CCN(C(=O)Nc2cc(C(F)(F)F)c[nH]c2=O)CC1
cytotoxicity at 10 µM: 4.1%

Cn1ccnc1CN1C(=O)CO[C@H]2CN(Cc3ccccc3O)C[C@H]21
cytotoxicity at 10 µM: 4.22%

O=C(CCNS(=O)(=O)c1ccccc1F)NCc1ccoc1
cytotoxicity at 10 µM: -16.5%

Cc1ccc(N(C)C2CCN(C(=O)CCc3ccco3)CC2)nn1
cytotoxicity at 10 µM: -7%

CNc1ncccc1CN1CCN(C)CC(C(N)=O)C1 (centres undefined)
cytotoxicity at 10 µM: 0.106%

CCN(CC)C(=O)c1nnc2ccc(N3CCOCC3)cc2n1
cytotoxicity at 10 µM: 5.37%

CN(Cc1nnc2n1CCC2)C(=O)CCc1ccc2c(c1)OCO2
cytotoxicity at 10 µM: -14%

CC(=O)N1[C@H](Cn2cncn2)C[C@@H]2CN(c3ncc(F)cn3)CC[C@@H]21
cytotoxicity at 10 µM: -5.09%

CC(C)(C)c1nc(CN2CCC(N3CCCCC3)CC2)no1
cytotoxicity at 10 µM: -0.48%

Cc1c(-c2cc(C(F)(F)F)nc(N3CCC(N)CC3)n2)cnn1C
cytotoxicity at 10 µM: 6.14%

CNc1nc(C2CCCN(C(=O)CNC(C)=O)C2)nc2c1CN(C)CC2 (centres undefined)
cytotoxicity at 10 µM: -10.9%

COc1cccc(CN(C)Cc2cccc(C#N)c2)c1OC
cytotoxicity at 10 µM: -7.82%

CCN(CC(=O)Nc1c(C)nn(C)c1C)CC(O)c1ccc(C)cc1 (centres undefined)
cytotoxicity at 10 µM: -8.14%

COc1ccc(C(CNC(=O)Nc2cn[nH]c2)N2CCOCC2)cc1 (centres undefined)
cytotoxicity at 10 µM: 1.3%

CC1(C)OCC(CNC(=O)c2cnn(-c3cc(Cl)ccc3Cl)c2N)O1 (centres undefined)
cytotoxicity at 10 µM: 2.84%

CCn1nnc2c1C(COCCN(C)C)CN(Cc1ccco1)C2 (centres undefined)
cytotoxicity at 10 µM: 1.86%

CN(C)C(=O)CO[C@H]1CN(Cc2ccc(F)cc2)[C@@H]2CCCO[C@H]12
cytotoxicity at 10 µM: -22.3%

N#Cc1ccnc(N2CCN(CC(O)c3ccc(F)cc3F)CC2)c1 (centres undefined)
cytotoxicity at 10 µM: -0.626%

Cc1nn(Cn2ccc(C(=O)N3CCOCC3)n2)c(C)c1Cl
cytotoxicity at 10 µM: -0.112%

O=C(COCC1CC1)N1CCCC(n2cncn2)C1 (centres undefined)
cytotoxicity at 10 µM: -3.54%

CCOCCC(=O)NCCNc1nccc(C(F)(F)F)n1
cytotoxicity at 10 µM: 2.88%

CC(=O)N1CCC(C(=O)c2cc(C)cnc2N)CC1
cytotoxicity at 10 µM: -0.0531%

CCN1CCN(C(=O)c2cnc(Cc3c(Cl)cccc3Cl)nc2O)CC1
cytotoxicity at 10 µM: 2.57%

COCCNC(=O)C[C@@H]1COC[C@H]2CN(C(=O)C3CCOCC3)C[C@@H]12
cytotoxicity at 10 µM: -94.8%

N[C@H]1CN(C(=O)c2ccccc2Oc2ccccc2)C[C@@H]1C1CC1
cytotoxicity at 10 µM: -0.948%

FC(F)(F)Oc1cccc(CNCc2ccc(-n3cncn3)nc2)c1
cytotoxicity at 10 µM: 20.3%

O=C(NCC1CCC1)c1cccc(CN2CCS(=O)(=O)CC2)c1
cytotoxicity at 10 µM: -7.89%

Cc1csc(CCCNC(=O)NC2CC(=O)N(C(C)(C)C)C2)n1 (centres undefined)
cytotoxicity at 10 µM: -8.88%

Cc1nc2ccccc2n1Cc1cc(C(=O)NC2CCOC2)no1 (centres undefined)
cytotoxicity at 10 µM: 4.45%

Cc1cccnc1CNCC1(O)CCCN(CC2CCCCC2)C1=O (centres undefined)
cytotoxicity at 10 µM: -2.37%

CCN1C[C@H]2C3(CCN(C(=O)NC(C)C)CC3)CC[C@@]2(C(=O)N(C)C)C1
cytotoxicity at 10 µM: -109%

Cc1ccc(-c2nc(CN(Cc3cccs3)CC3CCCO3)no2)cc1 (centres undefined)
cytotoxicity at 10 µM: 0.561%

CCOCCOC(C)C(=O)Nc1ccc2ccn(CC(=O)NC)c2c1 (centres undefined)
cytotoxicity at 10 µM: 2.3%

CCCc1cc(CNc2cc(CCC)nc3ccnn23)on1
cytotoxicity at 10 µM: -6.75%

O=C(Cc1cc2c(cc1Cl)OCCO2)N1CC[C@H](CO)[C@H](O)C1
cytotoxicity at 10 µM: 7.96%

Cn1cc(C2CC(=O)NC23CCN(C(=O)C2CC=CC2)CC3)cn1 (centres undefined)
cytotoxicity at 10 µM: 8.13%

N#Cc1cc(N2CCC(CS(N)(=O)=O)CC2)nc2ccccc12
cytotoxicity at 10 µM: -6.03%

CCOCCN1CCC(C(=O)c2cc(F)ccc2F)CC1
cytotoxicity at 10 µM: -7.33%

Cc1nc(NCc2ccccc2)cc(C(C)Cn2nc(C)c(C)c2C)n1 (centres undefined)
cytotoxicity at 10 µM: 7.03%

NC(=O)CN1CCCN(C(=O)Cc2ccc3c(c2)OCO3)CC1
cytotoxicity at 10 µM: 2.96%

Cc1ccc(OC2(C(=O)O)CCN(C(=O)c3cccs3)CC2)cn1
cytotoxicity at 10 µM: 0.92%

O=C(NCCCN1CCOCC1)c1ccn(COc2ccc(F)cc2)n1
cytotoxicity at 10 µM: 7.16%

O=c1cc(Cn2cncn2)nc2n1CCCN(Cc1ccoc1)C2
cytotoxicity at 10 µM: 3.37%

Oc1ccc(CCC2CCCCN2Cc2noc(C3CC3)n2)cc1 (centres undefined)
cytotoxicity at 10 µM: 0.55%

CC(C)(C)NC(=O)c1ccccc1NC(=O)c1ccncc1
cytotoxicity at 10 µM: -10.3%

COc1ccc(OC)c(CN2CCCCCC2c2cccs2)c1 (centres undefined)
cytotoxicity at 10 µM: -5%

Cc1noc(C)c1C(=O)Nc1ccc2ncn(CC(C)C)c(=O)c2c1
cytotoxicity at 10 µM: 8.75%

O=C(NCc1cccnc1)c1ccc2nccn2c1
cytotoxicity at 10 µM: 8.08%

CC(=O)NCCn1ccnc1-c1cccc(C(C)N(C)C)c1 (centres undefined)
cytotoxicity at 10 µM: 2.4%

COc1ccc2c(=O)ccn(CC(=O)O)c2c1
cytotoxicity at 10 µM: 10.2%

O=c1c(-c2ccnc(N3CCCC[C@@H]3CO)n2)cnc2sccn12
cytotoxicity at 10 µM: -10.3%

Cc1[nH]c2c(F)cccc2c1CC(=O)N1CCCC(N)CC1 (centres undefined)
cytotoxicity at 10 µM: 3.26%

Cc1nc2ncnn2c2ccn(-c3cccnc3O)c(=O)c12
cytotoxicity at 10 µM: 15.9%

O=C(CCN1CCCCO1)NCCSc1cnn[nH]1
cytotoxicity at 10 µM: 0.956%

Cc1ncc(CN2CCC(c3nc(O)cc(-c4ccsc4)n3)CC2)cn1
cytotoxicity at 10 µM: -11.8%

Cc1ccc(CN2CCc3[nH]nc(C(=O)N(C)C)c3C2)s1
cytotoxicity at 10 µM: -7.55%

Cc1ccc(F)c(S(=O)(=O)NCCc2nnc[nH]2)c1
cytotoxicity at 10 µM: 3.16%

CNC(=O)c1ccnc(CC2COc3c(cccc3OC)C2)c1 (centres undefined)
cytotoxicity at 10 µM: 3.77%

CC(C)=CCN1CCN(C(=O)c2cc(C(C)C)on2)[C@H]2CS(=O)(=O)C[C@H]21
cytotoxicity at 10 µM: 3.54%

CNC(=O)c1ccc(Cn2ccnc2S(C)(=O)=O)cc1
cytotoxicity at 10 µM: -3.83%

CCn1nc2c(cc1=O)CN(Cc1ccc(-n3cccn3)cc1)CC2
cytotoxicity at 10 µM: -134%

Cc1nccn1CCN1C(=O)CC2(CCCC2)CC1=O
cytotoxicity at 10 µM: -2.11%

CC(=O)N1CCN(C(=O)Nc2ccccc2)CC2(CC(=O)N(C)C2)C1 (centres undefined)
cytotoxicity at 10 µM: -8.93%

Cc1cnnn1Cc1ncn2c1CN(Cc1cccs1)CCC2
cytotoxicity at 10 µM: 3.58%

CC(=O)N1CCc2ccc(S(=O)(=O)N3CCCCC3C)cc21 (centres undefined)
cytotoxicity at 10 µM: -10.3%

O=C(c1ccc[nH]1)N1CCCC(c2cc(C(F)(F)F)[nH]n2)C1 (centres undefined)
cytotoxicity at 10 µM: 2.04%

Cc1noc(CN(C)C(=O)CCn2cnc3ccccc32)n1
cytotoxicity at 10 µM: 10.1%

Cc1noc(C)c1S(=O)(=O)N1CCc2nc(C3CCNCC3)ncc2C1
cytotoxicity at 10 µM: -22.9%

CN(C)c1ccc(NC(=O)c2ccnn2C)nc1
cytotoxicity at 10 µM: 15.1%

CCc1nc(CN2CCCN(C(=O)COCC3CC3)CC2)cs1
cytotoxicity at 10 µM: -5.2%

Cc1ccc(CS(=O)(=O)CC(=O)NCCCOC(C)C)cc1
cytotoxicity at 10 µM: -2.9%

CCN(CC1CCCN(CCc2cccc(OC)c2)C1)C(=O)CO (centres undefined)
cytotoxicity at 10 µM: 9.34%

O=C1CCC2(CCCN(C(=O)c3cccnc3)CC2)N1 (centres undefined)
cytotoxicity at 10 µM: 6.56%

CCN(CC)S(=O)(=O)c1cc2c3c(c1)c(C)cc(=O)n3CC2
cytotoxicity at 10 µM: 5.45%
